From ChEMBL document CHEMBL1177791, “Discovery of piperidin-4-yl-aminopyrimidines as HIV-1 reverse transcriptase inhibitors. N-benzyl derivatives with broad potency against resistant mutant viruses” (Bioorg Med Chem Lett, 2010) come the findings set out here.

Assay [1] deals with Human immunodeficiency virus type 1 reverse transcriptase (Human immunodeficiency virus 1, UniProt Q72547, Y188L). Kind of assay: Inhibition of HIV1 reverse transcriptase Y188L mutant by SPA heteropolymeric assay. In a few lines: (§1)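 Recombinant mutant RT, heteropolymeric assay of RNA-dependent DNA polymerase activity. Uses a biotinylated primer oligonucleotide and tritiated dNTP substrate. Newly synthesized DNA is captured via the biotinylated primer on streptavidin-coated scintillation proximity beads and counted. Reported as IC50.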

For assay [2], the target named is Human immunodeficiency virus type 1 reverse transcriptase (Human immunodeficiency virus 1, UniProt Q72547). In words: Inhibition of wild type HIV1 reverse transcriptase by SPA heteropolymeric assay. The method, boiled down: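 Recombinant RT, heteropolymeric assay of RNA-dependent DNA polymerase activity with biotinylated primer oligonucleotide and tritiated dNTP substrate; new DNA quantified by capturing biotinylated primer on streptavidin-coated SPA beads; IC50 reported.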

Assay [3] addresses Human immunodeficiency virus type 1 reverse transcriptase (Human immunodeficiency virus 1, UniProt Q72547, K103N/Y181C). In words: Inhibition of HIV1 reverse transcriptase K103N/Y181C double mutant by SPA heteropolymeric assay. The method, boiled down: as §1
Assay [4] relates to Human immunodeficiency virus 1. In words: Antiviral activity against HIV1 expressing reverse transcriptase K103N/Y181C double mutant infected in human MT4 cells assessed as reduction in virus-induced cytopathic effect. As to conditions: Human immunodeficiency virus 1, MT4. Format: functional, organism-based. In a few lines: (§2)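 Compound incubated with HIV-1-infected MT4 cells in medium containing 10% fetal bovine serum. Read-out was reduction of viral cytopathic effect on the cells, reported as EC50.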
(In general: Cytopathic effects are the visible damage that an infection or toxin causes in cultured cells.)

The test system of assay [5] is Human immunodeficiency virus 1. In words: Antiviral activity against HIV1 expressing reverse transcriptase Y188L mutant infected in human MT4 cells assessed as reduction in virus-induced cytopathic effect. The note with it: Human immunodeficiency virus 1, MT4. Format: functional, organism-based. In a few lines: as §2
The test system of assay [6] is Human immunodeficiency virus 1. In words: Antiviral activity against HIV1 infected in human MT4 cells assessed as reduction in virus-induced cytopathic effect. Format: functional, organism-based. As to conditions: Human immunodeficiency virus 1, MT4.
The subject of assay [7] is Human immunodeficiency virus 1. Kind of assay: Antiviral activity against HIV1 expressing reverse transcriptase V106A mutant infected in human MT4 cells assessed as reduction in virus-induced cytopathic effect. Format: functional, organism-based. The note with it: Human immunodeficiency virus 1, MT4. In a few lines:
as §2

Assay [8] concerns Human immunodeficiency virus 1. Kind of assay: Antiviral activity against wild type HIV1 infected in human MT4 cells assessed as reduction in virus-induced cytopathic effect in presence of 40 % human serum. Format: functional, organism-based. The note with it: Human immunodeficiency virus 1, MT4.
The subject of assay [9] is Human immunodeficiency virus 1. Kind of assay: Antiviral activity against HIV1 expressing reverse transcriptase K103N/L100I double mutant infected in human MT4 cells assessed as reduction in virus-induced cytopathic effect. Type of assay: functional, organism-based. As to conditions: Human immunodeficiency virus 1, MT4. The method, boiled down:
as §2

For assay [10], the system named is Human immunodeficiency virus 1. In words: Antiviral activity against wild type HIV1 infected in human MT4 cells assessed as reduction in virus-induced cytopathic effect in presence of 10 % fetal bovine serum. Type of assay: functional, organism-based. The note with it: Human immunodeficiency virus 1, MT4.
In assay [11] the test system is Human immunodeficiency virus 1. Kind of assay: Antiviral activity against HIV1 expressing reverse transcriptase G190A mutant infected in human MT4 cells assessed as reduction in virus-induced cytopathic effect. Format: functional, organism-based. The note with it: Human immunodeficiency virus 1, MT4. The method, boiled down: as §2

The term IC50 denotes the concentration that gives 50% inhibition. For `Cc1cc(C#N)cc(C)c1Oc1nc(NC2CCN(Cc3ccc(C#N)cc3)CC2)ncc1Br`, the IC50 in assay [1] turned out to be 41 nM; in [2], 21 nM; in [3] it was 18 nM.
Consider `Cc1cc(C#N)cc(C)c1Oc1ccnc(NC2CCN(Cc3ccc(S(C)(=O)=O)cc3)CC2)n1`, for which the IC50 in assay [1] was 72 nM; in assay [4] it was 20.2 nM; in assay [2], 34 nM; in assay [3], 50 nM; in assay [5] it was 16.9 nM.
With `Cc1cc(C#N)cc(C)c1Oc1nc(NC2CCN(Cc3ccc(C(N)=O)cc3Cl)CC2)ncc1Br`, the IC50 in [1] amounted to 519 nM; in assay [4] it was 52.7 nM; in assay [6], 41.5 nM; in assay [2], 131 nM; in assay [3], 69 nM; in assay [5], 30.2 nM.
Regarding `Cc1cc(C#N)cc(C)c1Oc1nc(NC2CCN(Cc3ccc(S(C)(=O)=O)cc3Cl)CC2)ncc1Br`, the IC50 came to 2 nM in assay [7]; 48.7 nM in assay [8]; 5.9 nM in assay [9]; 216 nM in assay [1]; 7.3 nM in assay [4]; 6.1 nM in [10]. The IC50 in [6] amounted to 6.1 nM; in assay [2] it was 45 nM; in assay [11] it was 1.8 nM; in assay [3], 28 nM; in assay [5] it was 2.8 nM.
`Cc1cc(C#N)cc(C)c1Oc1ccnc(NC2CCN(Cc3ccc(S(N)(=O)=O)cc3Cl)CC2)n1`: the IC50 came to 105 nM in [1]; 21.4 nM in assay [4]; 4.4 nM in [6]; 84 nM in assay [2]; 25 nM in assay [3]; 1.4 nM in assay [5].
Take `Cc1cc(C#N)cc(C)c1Oc1nc(NC2CCN(Cc3ccc(Cl)cc3)CC2)ncc1Br`: the IC50 in assay [1] amounted to 793 nM; in assay [2], 152 nM; in [3], 129 nM.
Consider `Cc1cc(C#N)cc(C)c1Oc1nc(NC2CCN(Cc3ccccc3)CC2)ncc1Br`, for which the IC50 is 70 nM in assay [1]; greater than 100 nM in [4]; 6.5 nM in assay [6]; 19 nM in assay [2]; 15 nM in [3]; 9.1 nM in assay [5].
Consider `Cc1cc(C#N)cc(C)c1Oc1nc(NC2CCN(Cc3ccccc3C#N)CC2)ncc1Br`, for which the figures for the IC50 in [1], in [2] and in [3] were 43 nM, 29 nM and 62 nM, respectively.
Take `Cc1cc(C#N)cc(C)c1Oc1nc(NC2CCN(Cc3ccc(S(C)(=O)=O)cc3)CC2)ncc1Br`: the IC50 in assay [1] was 28 nM; in assay [4], 35.7 nM; in assay [6], 5.2 nM; in assay [2], 28 nM; in [3], 14 nM; in [5], less than 1.2 nM.
Regarding `Cc1cc(C#N)cc(C)c1Oc1ccnc(NC2CCN(Cc3ccc(S(C)(=O)=O)cc3Cl)CC2)n1`, the IC50 in [1] was 263 nM; in [4], 67.2 nM; in assay [6] it was 24.6 nM; in assay [2] it was 22 nM; in [3] it was 30 nM; in assay [5], 46.5 nM.
With `Cc1cc(C#N)cc(C)c1Oc1nc(NC2CCN(Cc3cccc(C#N)c3)CC2)ncc1Br`, the IC50 in assay [1] was 37 nM; in [2], 23 nM; in assay [3], 27 nM.
The like results for `Cc1cc(C#N)cc(C)c1Oc1nc(NC2CCN(c3ccccc3)C2)ncc1Br` (centres undefined) were, in that order, 718 nM, 67 nM and greater than 1000 nM.
With `Cc1cc(C#N)cc(C)c1Oc1ccnc(NC2CCN(Cc3ccccc3)CC2)n1`, the IC50 is 372 nM in assay [1]; greater than 100 nM in assay [4]; 3.3 nM in [6]; 87 nM in assay [2]; 216 nM in assay [3]; 43.6 nM in [5].
In the case of `Cc1cc(C#N)cc(C)c1Oc1ccnc(NCCC(=O)Nc2ccc(S(N)(=O)=O)cc2Cl)n1`, the IC50 in assay [1] is greater than 10000 nM; in assay [2] it was 900 nM; in assay [3], greater than 1000 nM.
Take `Cc1cc(C#N)cc(C)c1Oc1nc(NC2CCN(Cc3ccc(S(N)(=O)=O)cc3Cl)CC2)ncc1Br`: the IC50 was found to be 2.3 nM in [7]; 61.5 nM in assay [8]; 9.1 nM in assay [9]; 208 nM in assay [1]; 18.9 nM in assay [4]; 9.9 nM in assay [10]. The IC50 in [6] was 9.9 nM; in assay [2], 90 nM; in [11] it was 6 nM; in [3], 21 nM; in [5], 3.2 nM.
As to `Cc1cc(C#N)cc(C)c1Oc1nc(NC2CCN(Cc3ccc(C#N)cc3Cl)CC2)ncc1Br`, the IC50 in assay [4] was found to be 67.4 nM; in assay [6] it was 17.6 nM; in assay [2], 146 nM; in assay [3], 159 nM; in assay [5], 11.6 nM.
In the case of `Cc1cc(C#N)cc(C)c1Oc1nc(NC2CCN(Cc3cccc(Cl)c3)CC2)ncc1Br`, the IC50 in assay [2] came to 241 nM; in assay [3], 229 nM.
Turning to `Cc1cc(C#N)cc(C)c1Oc1nc(NC2CCN(c3ccccc3)CC2)ncc1Br`, the IC50 in assay [1] worked out at 334 nM; in assay [2], 192 nM; in assay [3], 112 nM.
`Cc1cc(C#N)cc(C)c1Oc1nc(NC2CCN(Cc3ccc(C(=O)O)cc3Cl)CC2)ncc1Br`: the IC50 in assay [1] was 86 nM; in assay [4], 74.2 nM; in assay [6], 3.9 nM; in [2], 32 nM; in assay [3], 28 nM.
For the compound `O=C1Nc2ccc(Cl)cc2[C@@](C#CC2CC2)(C(F)(F)F)O1` [EFAVIRENZ], the IC50 in [7] was 5.7 nM; in [9], greater than 500 nM; in [11] it was 6 nM; in assay [5], greater than 1000 nM.
`Cc1cc(C#N)cc(C)c1Oc1nc(Nc2ccc(C#N)cc2)nc(N)c1Br` [ETRAVIRINE]: the IC50 was found to be 25.9 nM in [8], 9.5 nM in [9], 1.1 nM in [11] and 3.1 nM in assay [5].
